Assay results from ChEMBL document CHEMBL1687733, “Topoisomerase I gene mutations at F270 in the large subunit and N184 in the small subunit contribute to the resistance mechanism of the unicellular parasite Leishmania donovani towards 3,3'-diindolylmethane” (Antimicrob Agents Chemother, 2009).
The source made the active and inactive calls. The rule behind the calls is not given here.

Legend:
Leishmania donovani [1] = assay: Effect on recombinant wild type Leishmania donovani AG83 topoisomerase 1b-mediated cleavage of 25-mer duplex oligonucleotide at 20 uM after 30 mins by PAGE analysis
Method in brief: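 The 5′-32P-labelled 25-mer duplex (10 nM) was incubated with 0.2 μM reconstituted WT His-tagged enzyme, a 20-fold molar enzyme excess. DIM was 0 or 5–20 μM, for 30 min. Reactions were stopped with SDS, trypsinised, and run on 12% denaturing polyacrylamide-urea gel with autoradiography. Read-out was the 12-mer cleaved product.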

Leishmania donovani [2] = assay: Antimicrobial activity against wild type Leishmania donovani AG83 transfected with drug-resistant Leishmania donovani LdDR50 topoisomerase 1 F270L, N184S mutant in large subunit assessed as inhibition of parasite growth at 20 uM after 24 hrs by MTT assay; type: functional; details: AG83, 24 h
Method in brief: (§1)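 WT promastigotes transfected by electroporation with mutant large-subunit (pXG-HYG, hygromycin selection) and/or small-subunit (pXG-GFP2+, G418 selection) topoisomerase I genes. Grown with DIM 1–20 μM for 24 h; MTT read-out, growth as % of optical density of untreated WT parasites.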

[3] = Binding affinity to Leishmania donovani large subunit of topoisomerase 1b
[4] = test system: T1, DNA topoisomerase type IB small subunit (Leishmania donovani (strain BPK282A1)), E9B7X3 [N184S]; assay: Inhibition of recombinant drug-resistant Leishmania donovani LdDR50 topoisomerase 1b small subunit N184S mutant-mediated religation of 14-mer/25-mer suicide DNA substrate at 20 uM […] by PAGE analysis
T1 sequence (whole entry): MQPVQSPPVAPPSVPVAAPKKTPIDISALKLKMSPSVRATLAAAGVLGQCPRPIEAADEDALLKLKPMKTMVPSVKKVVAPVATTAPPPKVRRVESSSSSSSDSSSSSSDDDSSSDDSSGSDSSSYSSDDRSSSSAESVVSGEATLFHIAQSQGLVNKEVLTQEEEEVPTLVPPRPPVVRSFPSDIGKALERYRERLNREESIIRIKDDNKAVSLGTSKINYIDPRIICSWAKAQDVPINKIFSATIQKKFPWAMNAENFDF
Method in brief: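 5′-32P-labelled 14-mer annealed to 25-mer suicide substrate (5 nM) cleaved by 0.15 μM reconstituted enzyme at 23°C, ± 20 μM DIM. Complexes moved to 30°C for 2 min; religation started with 300-fold excess 11-mer acceptor for 30, 60, 120 s. Stopped with 1% SDS, trypsin-treated, 23-mer product resolved on sequencing gel.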

[5] = test system: T2, DNA topoisomerase I (Leishmania donovani (strain BPK282A1)), E9BRC0 [F270L]; assay: Effect on recombinant drug-resistant Leishmania donovani LdDR50 topoisomerase 1b large subunit F270L mutant-mediated cleavage of 25-mer duplex oligonucleotide at 20 uM after 30 mins by PAGE analysis
T2 sequence (whole entry): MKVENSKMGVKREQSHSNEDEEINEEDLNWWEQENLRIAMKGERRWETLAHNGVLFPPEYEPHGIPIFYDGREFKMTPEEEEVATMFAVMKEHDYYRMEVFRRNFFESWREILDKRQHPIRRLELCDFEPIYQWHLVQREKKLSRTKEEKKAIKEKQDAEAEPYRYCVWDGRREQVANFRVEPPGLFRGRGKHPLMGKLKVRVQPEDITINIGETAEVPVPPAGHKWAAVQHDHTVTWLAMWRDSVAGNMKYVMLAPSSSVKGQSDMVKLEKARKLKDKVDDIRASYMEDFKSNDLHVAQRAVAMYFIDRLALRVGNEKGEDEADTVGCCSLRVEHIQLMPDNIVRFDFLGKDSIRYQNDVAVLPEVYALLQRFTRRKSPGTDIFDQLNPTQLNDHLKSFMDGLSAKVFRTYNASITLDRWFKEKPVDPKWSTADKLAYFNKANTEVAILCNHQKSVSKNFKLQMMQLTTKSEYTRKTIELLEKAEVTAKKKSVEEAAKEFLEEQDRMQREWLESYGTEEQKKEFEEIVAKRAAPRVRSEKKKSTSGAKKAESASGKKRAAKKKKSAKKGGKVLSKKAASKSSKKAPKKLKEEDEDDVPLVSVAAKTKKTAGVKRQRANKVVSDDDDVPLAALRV
Method in brief: (§2)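 5′-32P-labelled 25-mer duplex (10 nM) incubated with reconstituted mutant enzyme (0.2 μM, 20-fold molar excess) and DIM 5–20 μM for 30 min (Methods 37°C; legend 23°C). Stopped with SDS, trypsin-treated, resolved on 12% denaturing polyacrylamide-urea gel; cleaved 12-mer detected by autoradiography.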

Leishmania donovani [6] = assay: Antimicrobial activity against wild type Leishmania donovani AG83 transfected with drug-resistant Leishmania donovani LdDR50 topoisomerase 1 K430N mutant in large subunit and wild type small subunit assessed as inhibition of parasite growth at 20 uM after 24 hrs by MTT assay; type: functional; details: AG83, 24 h; method in brief: as §1
[7] = test system: T1, DNA topoisomerase type IB small subunit (Leishmania donovani (strain BPK282A1)), E9B7X3 [N184S]; assay: Effect on recombinant drug-resistant Leishmania donovani LdDR50 topoisomerase 1b small subunit N184S mutant-mediated cleavage of 25-mer duplex oligonucleotide at 20 uM after 30 mins by PAGE analysis; method in brief: as §2
Leishmania donovani [8] = assay: Antimicrobial activity against wild type Leishmania donovani AG83 transfected with drug-resistant Leishmania donovani LdDR50 topoisomerase 1 F270L, K430N mutant in large subunit assessed as inhibition of parasite growth at 20 uM after 24 hrs by MTT assay; type: functional; details: AG83, 24 h; method in brief: as §1
Leishmania donovani [9] = assay: Drug uptake in wild type Leishmania donovani AG83 at 20 uM after 30 mins by spectrophotometric analysis; type: ADME, organism-based; details: in vivo, 0.5 h
Method in brief: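 Log-phase promastigotes at 3 × 10^7 cells/ml with 20 μM DIM at 22°C; aliquots at 1, 5, 10, 20 and 30 min washed three times in ice-cold PBS pH 7.4 with 0.01 N HCl, sonicated. Cell-associated DIM quantified by equilibrium dialysis and absorbance at 280 nm; three experiments in duplicate.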

**Q.** For `c1ccc2c(Cc3c[nH]c4ccccc34)c[nH]c2c1` [ARUNDINE], which Activity (Leishmania donovani [1]) is on record?
**A.** Active

**Q.** What about the inhibition at 20 µM (Leishmania donovani [2]) of the same compound?
**A.** 31%

**Q.** What about the Kd [3] of the same compound?
**A.** 428 nM

**Q.** And the inhibition [4]?
**A.** Active

**Q.** What about the Activity [5] of the same compound?
**A.** inactive

**Q.** And the inhibition at 20 µM (Leishmania donovani [6])?
**A.** 94%

**Q.** And the Activity [7]?
**A.** Active

**Q.** And the inhibition at 20 µM (Leishmania donovani [8])?
**A.** 34%

**Q.** What about the Drug uptake (Leishmania donovani [9]) of the same compound?
**A.** Active
